Data on 32 molecules can be found in ChEMBL document CHEMBL5053517, “Design, synthesis, and antiviral activity of phenylalanine derivatives as HIV-1 capsid inhibitors” (Bioorg Med Chem, 2021).

One may read the CC50 as the concentration at which the toxic effect on the cells reaches its halfway point. By EC50 is commonly meant the concentration giving half of the maximal effect. Broadly, the Kd is the free concentration of one partner at which half of the binding sites on the other are occupied at equilibrium, for simple one-to-one binding.

The test system of one data set is MT4. Kind of data set: (§1) Cytotoxicity against human MT4 cells assessed as reduction in cell viability incubated for 3 days by XTT assay. Particulars: mt4, 72 h, time 3 day. It counts as cell-based. An outline of the steps: (§2)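 Uninfected MT-4 cells were cultured with various compound concentrations at 37°C, 5% CO₂ for three days, in parallel with the antiviral assay. XTT was added, and absorbance at 450 nm was read four hours later. CC₅₀ is the concentration giving 50% loss of cell viability.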
(Formazan colour is commonly taken as a measure of viable cells.)

The subject of data set [1] is Human immunodeficiency virus 1. Kind of data set: Antiviral activity against HIV1 NL4-3 expressing NanoLuc-sec infected in human MT4 cells assessed as reduction in viral replication measured after 3 days by bright Glo-luciferase reporter gene assay. It counts as functional, organism-based. Particulars: Human immunodeficiency virus 1, NL4-3, MT4, 72 h. An outline of the steps:
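MT-4 cells (1 × 10⁵ cells/mL) infected with 200 TCID50 HIV-1 NL4–3 Nanoluc-sec across a range of compound concentrations. Incubation ran 3 days at 37°C, 5% CO₂, over multiple replication rounds. Luminescence was read after Bright Glo addition. EC₅₀ is the concentration giving 50% lower luciferase RLU than virus-control wells.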

Data set [2] in a line: Selectivity index, ratio of CC50 for cytotoxicity against human MT4 cells to EC50 for antiviral activity against HIV1 infected in human MT4 cells. Type of data set: toxicity, cell-based. Particulars: read-out: Ratio CC50/EC50. A digest of the protocol: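 SI is CC₅₀/EC₅₀. For EC₅₀, MT-4 cells (1 × 10⁵ cells/mL) were infected with 200 TCID50 HIV-1 NL4-3 Nanoluc-sec with graded compound concentrations, held 3 days at 37°C, 5% CO₂, and read by luminescence; EC₅₀ is 50% luciferase reduction versus virus control. For CC₅₀, uninfected MT-4 cells were run in parallel for 3 days with an XTT read-out at 450 nm.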

Data set [3] can be described thus: Binding affinity to HIV1 capsid protein hexamer assessed as dissociation constant by SPR analysis. Details: species or system Human immunodeficiency virus 1. An outline of the steps: (§3)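 SPR at 25 °C on amine-coupled GLH chips, with protein at 500 μg/ml in 10 mM sodium acetate pH 5.5. Running buffer was 20 mM sodium phosphate, 150 mM NaCl, 0.005% Tween 20, pH 7.4, plus 3% DMSO for compound dilutions. One-shot kinetics used 100 μL/min, 1 min association and 5 min dissociation. Responses were reference-subtracted, run three times, and KD taken from a one-site binding model.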

A short description of data set [4]: Binding affinity to HIV1 capsid protein monomer assessed as dissociation constant by SPR analysis. Details: species or system Human immunodeficiency virus 1. An outline of the steps: as §3
(In SPR one partner is held on a chip, and binding of the other changes the refractive index at the surface.)

Data set [5] can be described thus: as §1. Type of data set: cell-based. The note with it: MT4 cells, time 3 day. An outline of the steps:
as §2

As for `COc1ccc(N(C)C(=O)[C@H](Cc2ccccc2)NC(=O)c2cccc(S(=O)(=O)N3CCSCC3)c2)cc1`, the CC50 in the data set with MT4 was greater than 9.33 µM. In addition, the EC50 in data set [1] is 5.06 µM. In addition, the selectivity ratio in data set [2] was greater than 1.84.
As for `COc1ccc(N(C)C(=O)[C@H](Cc2ccccc2)NC(=O)c2cccc(NS(=O)(=O)c3ccc(OC(F)(F)F)cc3)c2)cc1`, the CC50 with MT4 is greater than 7.97 µM. Moreover, the EC50 in data set [1] is greater than 7.97 µM.
`COc1ccc(N(C)C(=O)[C@H](Cc2ccccc2)NS(=O)(=O)CC(=O)Nc2ccc(C#N)cc2)cc1`: in the data set on MT4, the CC50 was greater than 9.87 µM. The EC50 in data set [1] was 8.09 µM. The selectivity ratio in data set [2] was greater than 1.22.
Turning to `COc1ccc(N(C)C(=O)[C@H](Cc2ccccc2)NC(=O)c2cccc(S(=O)(=O)Nc3ccc(C(F)(F)F)cc3)c2)cc1`, the CC50 in the data set with MT4 was greater than 8.17 µM. Moreover, the EC50 in data set [1] is greater than 8.17 µM.
Regarding `COc1ccc(N(C)C(=O)[C@H](Cc2ccccc2)NC(=O)c2cccc(S(=O)(=O)N3CCc4cc([N+](=O)[O-])ccc43)c2)cc1`, the CC50 in the data set on MT4 is greater than 8.13 µM. Further, the EC50 in data set [1] was greater than 8.13 µM.
On to `COc1ccc(N(C)C(=O)CS(=O)(=O)N[C@@H](Cc2ccccc2)C(=O)N(C)c2ccc(OC)cc2)cc1`, for which the 50% cytotoxic concentration (CC50) in the data set with MT4 is greater than 9.51 µM. For the same molecule, the EC50 in data set [1] is 5.14 µM. The Kd in data set [3] came to 4.82 µM; in data set [4], 15.8 µM. Further, the selectivity ratio in data set [2] is greater than 1.85.
In the case of `COc1ccc(N(C)C(=O)[C@H](Cc2ccccc2)NC(=O)c2cccc(S(=O)(=O)Nc3cc(F)cc(F)c3)c2)cc1`, the CC50 in the data set on MT4 is greater than 8.63 µM. The EC50 in data set [1] was greater than 8.63 µM.
In the case of `COc1ccc(N(C)C(=O)[C@H](Cc2ccccc2)NC(=O)c2cccc(NS(=O)(=O)c3cc(F)cc(F)c3)c2)cc1`, the CC50 with MT4 was greater than 8.63 µM. For the same molecule, in data set [1], the EC50 was greater than 8.63 µM.
In the case of `COc1ccc(N(C)C(=O)c2cccc(S(=O)(=O)N[C@@H](Cc3ccccc3)C(=O)N(C)c3ccc(OC)cc3)c2)cc1`, the CC50 in the data set with MT4 was greater than 8.51 µM. Also, the EC50 in data set [1] is greater than 8.51 µM.
Take `COc1ccc(N(C)C(=O)[C@H](Cc2ccccc2)NC(=O)c2cccc(S(=O)(=O)N(C)c3ccc(OC)cc3)c2)cc1`: in the data set with MT4, the CC50 was greater than 8.51 µM. Also, the EC50 in data set [1] came to 5.27 µM. In addition, in data set [2], the selectivity ratio is greater than 1.61.
`COc1ccc(N(C)C(=O)[C@H](Cc2ccccc2)NS(=O)(=O)c2cccc(C(=O)Nc3ccc4ncsc4c3)c2)cc1`: the CC50 in the data set on MT4 was greater than 8.32 µM. Further, the EC50 in data set [1] is greater than 8.32 µM.
On to `COc1ccc(N(C)C(=O)[C@H](Cc2ccccc2)NS(=O)(=O)CC(=O)N2CCc3cc(OC)ccc32)cc1`, for which, in the data set with MT4, the CC50 is greater than 9.3 µM. The EC50 in data set [1] is greater than 9.3 µM.
For `COc1ccc(N(C)C(=O)[C@H](Cc2ccccc2)NS(=O)(=O)CC(=O)N2CCc3cc([N+](=O)[O-])ccc32)cc1`, the CC50 at 72 h in data set [5] was greater than 9.05 µM. In addition, in data set [1], the EC50 was greater than 9.09 µM.
Take `COc1ccc(N(C)C(=O)[C@H](Cc2ccccc2)NC(=O)c2cccc(S(=O)(=O)N3CCc4cc(OC)ccc43)c2)cc1`: the CC50 with MT4 is greater than 8.34 µM. Further, the concentration giving a half-maximal response (EC50) in data set [1] was greater than 8.34 µM.
Regarding `COc1ccc(N(C)C(=O)[C@H](Cc2ccccc2)NS(=O)(=O)CC(=O)Nc2ccc3ncsc3c2)cc1`, in the data set on MT4, the CC50 is greater than 9.28 µM. Besides, in data set [1], the EC50 was greater than 9.28 µM.
On to `COc1ccc(N(C)C(=O)[C@H](Cc2ccccc2)NC(=O)C(=O)N2CCc3cc(OC)ccc32)cc1`, for which, in the data set with MT4, the CC50 was greater than 10.3 µM. In addition, in data set [1], the EC50 is greater than 10.3 µM.
In the case of `COc1ccc(N(C)C(=O)[C@H](Cc2ccccc2)NS(=O)(=O)c2cccc(C(=O)NC3CC3)c2)cc1`, in the data set on MT4, the CC50 is greater than 9.85 µM. Also, in data set [1], the EC50 was greater than 9.85 µM.
Consider `COc1ccc(N(C)C(=O)[C@H](Cc2ccccc2)NS(=O)(=O)CC(=O)Nc2cc(F)cc(F)c2)cc1`, for which the CC50 in the data set with MT4 was greater than 9.66 µM. Moreover, the EC50 in data set [1] was greater than 9.66 µM.
As to `COc1ccc(N(C)C(=O)[C@H](Cc2ccccc2)NC(=O)c2cccc(NS(=O)(=O)c3ccc(F)cc3)c2)cc1`, the CC50 in the data set with MT4 was greater than 8.91 µM. Further, the EC50 in data set [1] was greater than 8.91 µM.
In the case of `COc1ccc(N(C)C(=O)[C@H](Cc2ccccc2)NC(=O)c2cccc(S(=O)(=O)N3CCc4cc(N)ccc43)c2)cc1`, in the data set on MT4, the CC50 was greater than 8.55 µM. The EC50 in data set [1] was found to be 2.57 µM. In addition, the dissociation constant (Kd) in data set [3] worked out at 4.21 µM; in data set [4], 11.6 µM. For the same molecule, the selectivity ratio in data set [2] is greater than 3.33.
With `COc1ccc(N(C)C(=O)[C@H](Cc2ccccc2)NC(=O)C(=O)Nc2ccc([N+](=O)[O-])cc2)cc1`, the EC50 in data set [1] is greater than 10.5 µM.
For `COc1ccc(N(C)C(=O)[C@H](Cc2ccccc2)NC(=O)C(=O)Nc2cc(F)cc(F)c2)cc1`, the CC50 in the data set with MT4 is greater than 8.81 µM. Moreover, in data set [1], the EC50 is greater than 8.81 µM.
Regarding `COc1ccc(N(C)C(=O)[C@H](Cc2ccccc2)NS(=O)(=O)c2cccc(C(=O)N3CCc4ccncc43)c2)cc1`, the CC50 at 72 h in data set [5] is greater than 8.76 µM. Besides, the EC50 in data set [1] was greater than 8.76 µM.
Regarding `COc1ccc(N(C)C(=O)C(=O)N[C@@H](Cc2ccccc2)C(=O)N(C)c2ccc(OC)cc2)cc1`, the CC50 in the data set with MT4 is greater than 10.5 µM. The EC50 in data set [1] is greater than 10.5 µM.
Take `COc1ccc(N(C)C(=O)[C@H](Cc2ccccc2)NC(=O)c2cccc(S(=O)(=O)N(C)C)c2)cc1`: the CC50 in the data set with MT4 is greater than 10.1 µM. The EC50 in data set [1] was 8.68 µM. Besides, the selectivity ratio in data set [2] was greater than 1.12.
Take `COc1ccc(N(C)C(=O)[C@H](Cc2ccccc2)NC(=O)C(=O)N2CCc3cc([N+](=O)[O-])ccc32)cc1`: the CC50 with MT4 is greater than 9.95 µM. In addition, the EC50 in data set [1] is greater than 9.95 µM.
On to `COc1ccc(N(C)C(=O)[C@H](Cc2ccccc2)NC(=O)c2cccc(S(=O)(=O)N3CCCCC3)c2)cc1`, for which the CC50 at 72 h in data set [5] was greater than 9.03 µM. The EC50 in data set [1] is 4.85 µM. Also, the selectivity ratio in data set [2] is greater than 1.86.
For the molecule `COc1ccc(N(C)C(=O)[C@H](Cc2ccccc2)NC(=O)c2cccc(S(=O)(=O)N3CCc4ccccc43)c2)cc1`, the CC50 in the data set with MT4 is greater than 8.78 µM. In addition, in data set [1], the EC50 was greater than 8.78 µM.
In the case of `COc1ccc(N(C)C(=O)[C@H](Cc2ccccc2)NC(=O)C(=O)Nc2ccc3ncsc3c2)cc1`, the CC50 with MT4 was greater than 10.2 µM. For the same molecule, the EC50 in data set [1] was greater than 10.2 µM.
As for `COc1ccc(N(C)C(=O)[C@H](Cc2ccccc2)NC(=O)C(=O)Nc2ccc(C#N)cc2)cc1`, in the data set on MT4, the CC50 is greater than 11 µM. Also, the EC50 in data set [1] was greater than 11 µM.
On to `COc1ccc(N(C)C(=O)[C@H](Cc2ccccc2)NS(=O)(=O)CC(=O)n2ncc3ccccc32)cc1`, for which, in the data set with MT4, the CC50 was greater than 9.87 µM. Moreover, the EC50 in data set [1] was greater than 9.87 µM.
Take `COc1ccc(N(C)C(=O)[C@H](Cc2ccccc2)NS(=O)(=O)c2cccc(C(=O)N3CCOCC3)c2)cc1`: the CC50 with MT4 is greater than 9.3 µM. Besides, in data set [1], the EC50 was greater than 9.3 µM.
